An excerpt weighted towards active compounds, which were near 3.5% of everything screened.
Env fusion inh – blocks HIV Env-driven cell-cell fusion; inhibition, % at 12.3 µM; hit rate 1.1% among 360,000; AID 651610; HeLa-JRFL Env/CEM21 cell fusion, luciferase;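 active means mean replicate inhibition score of at least 50 and every replicate individually at or above 50; inconclusive means only one of the two criteria met; inactive means mean below 50 and not all replicates reaching 50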;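 further: 0% = plate neutral controls and 100% = maraviroc near 300 nM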
DENV2 CPE – DENV2-induced cell death inhibition; DENV2-infected cells, cytopathic effect rescue, plate reader; CPE inhibition, % at 9.99 µM; hit rate 1.7% among 350,000; in the data active means CPE inhibition above about 20%, passing the limit was not always enough; inconclusive means no clear call, values can overlap the other calls; tested in BHK-21 cells;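 further: 0% = median of neutral control wells and 100% = median of positive control wells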
PglD DTNB – blocks C. jejuni PglD acetyltransferase activity; purified PglD enzyme, DTNB colorimetric CoA detection; inhibition, % at 12.5 µM; hit rate 0.098% among 360,000; in the data active means inhibition above about 16%, passing the limit was not always enough; inconclusive means no clear call, values can overlap the other calls
PGC1a acetyl inh – PGC1a acetylation modulation, inhibitor mode | hit rate 0.17% among 350,000 | inhibition, % at 15.6 µM | U2OS PGC1a acetylation, AlphaScreen anti-acetyl-lysine; with virally co-expressed GCN5 acetyltransferase;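 active means every replicate shows inhibition of at least 40%; inconclusive means mean inhibition at least 40% but some replicate below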;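 further: 0% = neutral control wells and 100% = positive control wells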
Ecoli rRNA inh – inhibitors of bacterial rRNA selective over humanized ribosomes; E. coli WT GFP vs humanized-ribosome RFP mutants, fluorescence, 24 h; stronger effect = lower value; DMSO median 0, no signal -100; GFP signal change (wild-type ribosome), % (concentration not given with the values); hit rate 1.6% among 350,000;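 active means significant combined selectivity score with lowered wild-type GFP, culture density cut under 30%, mutant RFP and density less affected; inactive means any of these conditions unmet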
FN deposit inh – fibronectin deposition inhibition; AID 743247; hit rate 0.086% among 350,000; inhibition, % at 12.6 µM; AH1F fibroblasts, Alexa488-fibronectin deposition fluorescence, overnight;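 active means mean inhibition across replicates of 30% or more, regardless of how many single replicates reach that level; inconclusive means mean under 30% yet at least half of replicates reach 30%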;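 further: positive control wells lacked labelled fibronectin entirely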
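Schedule: 1 h cell adhesion before compound, then overnight fibronectin incubation; test system: AH1F fibroblast monolayer depositing Alexa488-labelled fibronectin into matrix; quantity: 10000 AH1F cells per well; probe or stimulus: fluorescent fibronectin at 24 nM final; signal: fluorescence, ex 485 nm, em 525 nm; evaluation: percent inhibition as loss of matrix-bound fibronectin fluorescence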
* hit, by the source's call; [ ] = remark or other dose.

Screening CCCNC(=O)Nc1ccc2c(c1)C(=O)N(C)C[C@@H](OC)[C@@H](C)CN(Cc1ccccc1)[C@H](C)CO2 returned PGC1a acetyl inh -22, Ecoli rRNA inh -4 and FN deposit inh -9.
Screening Cc1ccc(C)c(N2CCN(S(=O)(=O)c3cn(C)cn3)CC2)c1 returned Env fusion inh -1, DENV2 CPE 8, PglD DTNB -3, PGC1a acetyl inh 17, Ecoli rRNA inh -3 and FN deposit inh -8.
Screening N=c1c2c3c(sc2ncn1Nc1ccccc1)CCC3 returned Env fusion inh 11, DENV2 CPE -8, PglD DTNB -3, PGC1a acetyl inh -9, Ecoli rRNA inh -17* and FN deposit inh -5.
For CC(C)CC#Cc1ccc([C@H]2[C@@H](CO)N3C(=O)CN(S(C)(=O)=O)C[C@@H]23)cc1 the results were Ecoli rRNA inh -7.
Screening CN1[C@@H]2c3ccc(-c4ccccc4)c(=O)n3C[C@H]1[C@H](CO)[C@H]2C(=O)NCC1CC1 returned DENV2 CPE 0, PglD DTNB 2 and Ecoli rRNA inh -1.
Screening C[C@@H]1CN([C@H](C)CO)C(=O)Cc2cc(NC(=O)Nc3ccc(F)cc3)ccc2O[C@H]1CN(C)C(=O)NC1CCCCC1 returned Env fusion inh -6[16.7 µM], DENV2 CPE -4, PglD DTNB -1, PGC1a acetyl inh -1 and Ecoli rRNA inh 0.
C[C@H](C(=O)N(C)C[C@@H]1OCc2ccccc2-c2ccccc2C(=O)N([C@@H](C)CO)C[C@H]1C)c1ccccc1 was read as Env fusion inh 59*[16.7 µM], DENV2 CPE 9, PglD DTNB 0, PGC1a acetyl inh -11, Ecoli rRNA inh -2 and FN deposit inh -7.
For COc1ccc(-c2cc(C(=O)N/N=C/c3cc(OC)c(OC)cc3OC)c3ccccc3n2)cc1 the results were Env fusion inh 11, DENV2 CPE 0, PglD DTNB -7, PGC1a acetyl inh 45*, Ecoli rRNA inh 22 and FN deposit inh 1.
`CC(=Cc1ccccc1)C=C1SC(=S)N(CCCC(=O)Nc2ccc(C(=O)O)cc2)C1=O` gave Env fusion inh -4, DENV2 CPE 8, PglD DTNB -4, Ecoli rRNA inh -23* and FN deposit inh -6.
C[C@H](CO)N1C[C@H](C)[C@@H](CN(C)C(=O)[C@H](Cc2ccccc2)N(C)C)OCc2ccccc2-c2c(n(C)c3ccccc23)C1=O was read as Env fusion inh 60*[16.7 µM], DENV2 CPE -3, PglD DTNB 2, PGC1a acetyl inh 7, Ecoli rRNA inh 0 and FN deposit inh 3.
Screening COc1ccc(CN(C)C[C@H]2Oc3ccc(NC(=O)Nc4ccccc4)cc3C(=O)N([C@H](C)CO)C[C@@H]2C)cc1 returned Env fusion inh 9[16.7 µM], DENV2 CPE -2, PglD DTNB -12, PGC1a acetyl inh -13 and Ecoli rRNA inh 1.
For COc1ccccc1CN1[C@H](CO)[C@H]2c3ccccc3N(C(=O)c3cccnc3)C[C@H]21 the results were DENV2 CPE -13, PglD DTNB 6, PGC1a acetyl inh 11, Ecoli rRNA inh 1 and FN deposit inh 0.
`N#C/C(=C\c1ccc2c(c1)OCCO2)C(=O)NC1CCCCC1` gave Env fusion inh -9, DENV2 CPE 62*, Ecoli rRNA inh 0 and FN deposit inh 4.
`CCCCCCCn1c2c(c(=N)c3c1CCC3)CCCC2` gave Env fusion inh 72*, DENV2 CPE 3, PGC1a acetyl inh -2, Ecoli rRNA inh -50 and FN deposit inh -4.
`O=[N+]([O-])c1ccccc1S(=O)(=O)N1CCc2ccccc2C1` gave Env fusion inh 4, DENV2 CPE -1, PGC1a acetyl inh -4, Ecoli rRNA inh -7 and FN deposit inh -10.
For O=C1C=C(N2CCOCC2)c2ccccc2C1=O the results were Env fusion inh 65*, DENV2 CPE -1, PglD DTNB 2, Ecoli rRNA inh 52 and FN deposit inh 2.
For O=C(c1ccncc1)c1ccc(NC(=O)c2cccs2)cc1 the results were Env fusion inh 7, DENV2 CPE -1, PglD DTNB -1, Ecoli rRNA inh -1 and FN deposit inh 7.
`Cc1noc(C)c1NC(=O)N(C)C[C@@H]1OCCCC[C@@H](C)Oc2ccc(NC(=O)Nc3ccc4c(c3)OCO4)cc2C(=O)N([C@@H](C)CO)C[C@H]1C` gave Env fusion inh -32[16.7 µM], DENV2 CPE 1, PglD DTNB -4, PGC1a acetyl inh -17 and Ecoli rRNA inh -1.
O=C(C[C@H]1CC[C@@H]2[C@H](COC[C@H](O)CN2CC2CCCC2)O1)NCC1CC1 was read as DENV2 CPE 9, Ecoli rRNA inh -7 and FN deposit inh -6.
`CCCCCCc1nc2ccccc2c(=O)n1NC(=O)c1c(O)c2c(n(CC(C)C)c1=O)CCCC2` gave Env fusion inh 73*, PglD DTNB -9, PGC1a acetyl inh -1 and FN deposit inh 17.
Screening NC(=O)c1ccc(N2CCN(c3ccc(O)cc3)CC2)c([N+](=O)[O-])c1 returned Env fusion inh 66* and FN deposit inh 7.
CCCCNC(=S)N1CCn2cccc2C1c1ccc(F)cc1 (stereo not drawn) was read as Env fusion inh 58*, DENV2 CPE 5, PGC1a acetyl inh -4 and Ecoli rRNA inh -40.
For CC1=C(C(=O)OCc2ccccc2)C(c2cccnc2)n2ncnc2N1 (stereo not drawn) the results were PGC1a acetyl inh -4.
CC(C)CC#Cc1cnc2c(c1)C(=O)N([C@@H](C)CO)C[C@H](C)[C@H](CN(C)Cc1ccc(C(=O)O)cc1)O2 was read as Env fusion inh -8[16.7 µM], DENV2 CPE 78*, PglD DTNB -2, PGC1a acetyl inh 11 and Ecoli rRNA inh 2.
`C[C@@H](NC(=O)C[C@@H]1C[C@@H]2c3cc(NC(=O)c4cccnc4)ccc3O[C@@H]2[C@@H](CO)O1)c1ccccc1` gave Env fusion inh -2[16.7 µM], DENV2 CPE inconclusive, PglD DTNB -1, PGC1a acetyl inh -3 and Ecoli rRNA inh -6.
Screening O=C(NCc1ccc(F)cc1)[C@@H]1[C@@H](CO)[C@@H]2Cn3c(cccc3=O)[C@H]1N2C(=O)c1cnccn1 returned DENV2 CPE -10, PglD DTNB -1 and Ecoli rRNA inh 2.
Screening Cc1ccc(C)c(N2CN(CCC3=CCCCC3)CNC2=S)c1 returned Env fusion inh 4, DENV2 CPE 7, PGC1a acetyl inh 3, Ecoli rRNA inh -28* and FN deposit inh -1.

Bioassay records (PubChem BioAssay)
